Measurements reported in ChEMBL document CHEMBL1155297, “Synthesis, antimicrobial and antioxidant activities of substituted pyrazoles, isoxazoles, pyrimidine and thioxopyrimidine derivatives” (2009).

Experiments:
Type in all cases: functional
[1] = Antioxidant activity assessed as nitric oxide production at 100 uM after 120 mins by Griess reagent method
Procedure, shortened: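 Nitric oxide assay with Griess read-out. At intervals, 0.5 ml of incubation solution was mixed with 0.5 ml Griess reagent (1% sulfanilamide, 0.1% N-naphthylethylenediamine dihydrochloride, 2% o-phosphoric acid in water). The control received an equal amount of solvent and was handled identically.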

[2] = tested on: Fusarium solani; test: Antifungal activity against Fusarium solani NCIM 1330 at 100 ug/disk after 48 hrs by agar disk diffusion method; details: NCIM 1330, 48 h, read-out: IZ
Procedure, shortened: (§1)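 Fungal disc diffusion on nutrient agar plates pre-inoculated with each fungus. 6 mm sterile paper discs carried the compound in DMSO at the stated amount per disc. Plates were held at 37 °C, and inhibition-zone diameter was measured after 48 h. Values are the mean of three independent triplicate readings.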

[3] = tested on: Proteus vulgaris; test: Antibacterial activity against Proteus vulgaris NCIM 2027 at 200 ug/disk after 24 hrs by agar disk diffusion method; details: NCIM 2027, 24 h, read-out: IZ
Procedure, shortened: (§2)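 Agar disc diffusion on nutrient agar plates pre-inoculated with each bacterium. Sterile 6 mm filter-paper discs were moistened with compound in DMSO at the stated per-disc amount. Plates were incubated at 37 °C, and the growth-inhibition zone diameter was read after 24 h. Each determination was run in triplicate, and the mean of three independent readings is reported.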

[4] = tested on: Aspergillus niger; test: Antifungal activity against Aspergillus niger NCIM 596 at 200 ug/disk after 48 hrs by agar disk diffusion method; details: NCIM 596, 48 h, read-out: IZ; procedure, shortened: as §1
[5] = tested on: Klebsiella pneumoniae; test: Antibacterial activity against Klebsiella pneumoniae NCIM 2957 at 200 ug/disk after 24 hrs by agar disk diffusion method; details: NCIM 2957, 24 h, read-out: IZ; procedure, shortened: as §2
[6] = tested on: Aspergillus niger; test: Antifungal activity against Aspergillus niger NCIM 596 at 100 ug/disk after 48 hrs by agar disk diffusion method; details: NCIM 596, 48 h, read-out: IZ; procedure, shortened: as §1
[7] = tested on: Proteus vulgaris; test: Antibacterial activity against Proteus vulgaris NCIM 2027 at 100 ug/disk after 24 hrs by agar disk diffusion method; details: NCIM 2027, 24 h, read-out: IZ; procedure, shortened: as §2
[8] = tested on: Bacillus subtilis; test: Antibacterial activity against Bacillus subtilis NCIM 2063 at 100 ug/disk after 24 hrs by agar disk diffusion method; details: NCIM 2063, 24 h, read-out: IZ; procedure, shortened: as §2
[9] = tested on: Staphylococcus aureus; test: Antibacterial activity against Staphylococcus aureus NCIM 5021 at 100 ug/disk after 24 hrs by agar disk diffusion method; details: NCIM 5021, 24 h, read-out: IZ; procedure, shortened: as §2
[10] = tested on: Curvularia lunata; test: Antifungal activity against Curvularia lunata NCIM 716 at 100 ug/disk after 48 hrs by agar disk diffusion method; details: NCIM 716, 48 h, read-out: IZ; procedure, shortened: as §1
[11] = tested on: Curvularia lunata; test: Antifungal activity against Curvularia lunata NCIM 716 at 200 ug/disk after 48 hrs by agar disk diffusion method; details: NCIM 716, 48 h, read-out: IZ; procedure, shortened: as §1
[12] = tested on: Fusarium solani; test: Antifungal activity against Fusarium solani NCIM 1330 at 200 ug/disk after 48 hrs by agar disk diffusion method; details: NCIM 1330, 48 h, read-out: IZ; procedure, shortened: as §1
[13] = tested on: Radical scavenging activity; test: Antioxidant activity assessed as DPPH free radical scavenging activity at 100 uM after 20 mins
Procedure, shortened: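 DPPH scavenging: compound solutions were added to DPPH in dioxane/ethanol and kept at ambient temperature for 20 min. Absorbance was read at 517 nm. The test–control difference was expressed as percent DPPH radical scavenging.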

[14] = tested on: Klebsiella pneumoniae; test: Antibacterial activity against Klebsiella pneumoniae NCIM 2957 at 100 ug/disk after 24 hrs by agar disk diffusion method; details: NCIM 2957, 24 h, read-out: IZ; procedure, shortened: as §2
[15] = tested on: Bacillus subtilis; test: Antibacterial activity against Bacillus subtilis NCIM 2063 at 200 ug/disk after 24 hrs by agar disk diffusion method; details: NCIM 2063, 24 h, read-out: IZ; procedure, shortened: as §2
[16] = tested on: Staphylococcus aureus; test: Antibacterial activity against Staphylococcus aureus NCIM 5021 at 200 ug/disk after 24 hrs by agar disk diffusion method; details: NCIM 5021, 24 h, read-out: IZ; procedure, shortened: as §2

Compound	inhibition [1] [%]	zone of inhibition at 100 µg/disc [2] [mm]	zone of inhibition at 200 µg/disc [3] [mm]	zone of inhibition at 200 µg/disc [4] [mm]	zone of inhibition at 200 µg/disc [5] [mm]	zone of inhibition at 100 µg/disc [6] [mm]	zone of inhibition at 100 µg/disc [7] [mm]	zone of inhibition at 100 µg/disc [8] [mm]	zone of inhibition at 100 µg/disc [9] [mm]	zone of inhibition at 100 µg/disc [10] [mm]	zone of inhibition at 200 µg/disc [11] [mm]	zone of inhibition at 200 µg/disc [12] [mm]	inhibition [13] [%]	zone of inhibition at 100 µg/disc [14] [mm]	zone of inhibition at 200 µg/disc [15] [mm]	zone of inhibition at 200 µg/disc [16] [mm]
N=C1ON=C(N)C1C(CS(=O)(=O)c1ccccc1)S(=O)(=O)c1ccccc1 (configuration not stated)	84.9	31	28	31	29	28	26	30	29	29	32	34	85.8	26	32	31
NC1=NC(=O)N=C(N)C1C(CS(=O)(=O)c1ccccc1)S(=O)(=O)c1ccccc1 (configuration not stated)	29.7	14	16	18	18	15	14	16	18	18	21	19	28.8	16	19	20
NC1=NC(=O)N=C(N)C1C(CC(=O)c1ccc(Cl)cc1)C(=O)c1ccc(Cl)cc1 (configuration not stated)	39.4	17	12	20	13	16	10	12	13	14	18	19	41	11	14	15
NC1=NC(=O)N=C(N)C1C(CS(=O)(=O)c1ccc(Cl)cc1)S(=O)(=O)c1ccc(Cl)cc1 (configuration not stated)	35.9	17	19	19	20	16	17	23	22	19	23	20	35.8	18	25	24
Cc1ccc(S(=O)(=O)CC(C2C(N)=NN=C2N)S(=O)(=O)c2ccc(C)cc2)cc1 (configuration not stated)	60.5	30	25	31	26	28	22	26	27	31	33	35	59.4	23	28	29
CN1C(=N)C(C(CS(=O)(=O)c2ccc(Cl)cc2)S(=O)(=O)c2ccc(Cl)cc2)C(=N)N(C)C1=O (configuration not stated)	30.2	16	13	17	14	15	11	15	16	17	21	19	31.6	12	17	18
NC1=NC(=S)N=C(N)C1C(CS(=O)(=O)c1ccccc1)S(=O)(=O)c1ccccc1 (configuration not stated)	45.8	18	21	19	23	16	19	23	22	19	22	20	46.9	21	26	25
Cc1ccc(C(=O)CC(C(=O)c2ccc(C)cc2)C2C(N)=NC(=O)N=C2N)cc1 (configuration not stated)	27.2	14	14	15	12	13	13	11	12	15	17	18	28.6	10	12	15
NC1=NC(=O)N=C(N)C1C(CC(=O)c1ccccc1)C(=O)c1ccccc1 (configuration not stated)	26.8	13	14	17	12	14	12	16	11	16	20	16	24.7	11	15	14
Cc1ccc(S(=O)(=O)CC(C2C(N)=NC(=S)N=C2N)S(=O)(=O)c2ccc(C)cc2)cc1 (configuration not stated)	39.9	19	20	20	21	17	20	20	21	21	23	21	38.7	19	22	24
Cc1ccc(C(=O)CC(C(=O)c2ccc(C)cc2)C2C(N)=NN=C2N)cc1 (configuration not stated)	68.2	32	26	31	27	30	24	27	25	31	33	35	66.5	25	29	28
Cc1ccc(C(=O)CC(C(=O)c2ccc(C)cc2)C2C(N)=NC(=S)N=C2N)cc1 (configuration not stated)	29.4	15	18	16	20	14	16	21	20	15	18	19	32.3	18	24	21
